Measured values published in ChEMBL document CHEMBL2177065, “14-Alkoxy- and 14-acyloxypyridomorphinans: μ agonist/δ antagonist opioid analgesics with diminished tolerance and dependence side effects” (J Med Chem, 2012).
Activity calls are given as the source filed them. The calls are words filed in the database; no cut-off is given here.

What was measured:
Mu-type opioid receptor [1] = biological target: T1, Mu-type opioid receptor (Homo sapiens, UniProt P35372); test: Agonist activity at human mu opioid receptor expressed in CHO cells assessed as [35S]GTPgammaS binding at 10 uM by scintillation counting analysis; type: functional, cell-based
T1 sequence (P35372 whole entry): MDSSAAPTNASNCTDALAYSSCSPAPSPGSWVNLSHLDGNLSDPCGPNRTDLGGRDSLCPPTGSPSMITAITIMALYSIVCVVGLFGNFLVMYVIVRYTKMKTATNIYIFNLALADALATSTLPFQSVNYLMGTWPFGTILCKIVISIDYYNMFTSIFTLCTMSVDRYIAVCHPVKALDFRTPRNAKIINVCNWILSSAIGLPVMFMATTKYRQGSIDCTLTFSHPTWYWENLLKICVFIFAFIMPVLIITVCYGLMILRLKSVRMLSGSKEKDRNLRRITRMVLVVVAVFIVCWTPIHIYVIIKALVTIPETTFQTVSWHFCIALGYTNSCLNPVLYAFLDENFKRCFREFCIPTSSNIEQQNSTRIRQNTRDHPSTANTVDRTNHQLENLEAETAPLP
How it was run: (§1)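 Human KOR or MOR in CHO cell membranes (50 µg protein), 3 h at 25 °C, pH 7.4 Tris buffer with 100 mM NaCl, 10 mM MgCl2, 1 mM EDTA, 1 mM DTT, 0.1% BSA, GDP 40 µM and [35S]GTP-γ-S 50 pM. Stimulation = (S−B)/B×100, with Emax relative to U69,593 (KOR) or DAMGO (MOR). Curves were ten points, ≥3 experiments pooled. Antagonist Ke was taken from the shift in standard agonist EC50.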

[2] = biological target: T2, Kappa-type opioid receptor (Homo sapiens, UniProt P41145); test: Agonist activity at human kappa opioid receptor expressed in CHO cells assessed as [35S]GTPgammaS binding at 10 uM by scintillation counting analysis; type: functional, cell-based; how it was run: as §1
T2 sequence (P41145 whole entry): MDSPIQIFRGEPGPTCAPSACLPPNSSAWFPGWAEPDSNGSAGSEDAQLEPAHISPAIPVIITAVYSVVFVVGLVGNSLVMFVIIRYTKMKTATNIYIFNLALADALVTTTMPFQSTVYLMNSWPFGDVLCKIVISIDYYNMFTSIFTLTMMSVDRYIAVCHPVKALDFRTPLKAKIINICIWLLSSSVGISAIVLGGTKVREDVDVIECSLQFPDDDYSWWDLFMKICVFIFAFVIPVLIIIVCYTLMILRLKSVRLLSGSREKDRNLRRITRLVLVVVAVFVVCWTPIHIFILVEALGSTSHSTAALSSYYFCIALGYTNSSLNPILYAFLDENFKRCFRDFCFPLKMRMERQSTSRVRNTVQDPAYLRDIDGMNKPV

[3] = system: Delta-type opioid receptor; test: Agonist activity at delta opioid receptor expressed in rat/mouse NG108-15 cells assessed as [35S]GTPgammaS binding at 10 uM by scintillation counting analysis; type: functional, cell-based
How it was run: as §1, with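 “NG108-15” for “Human KOR or MOR in CHO”, “pM. Nonspecific binding with 40 µM GTP-γ-S; filtration and scintillation counting.” for “pM.”, “DADLE.” for “U69,593 (KOR) or DAMGO (MOR).”, “pooled.” for “pooled. Antagonist”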

Homo sapiens [4] = species: Homo sapiens; test: Selectivity ratio of Ki for human kappa opioid receptor to Ki for human delta opioid receptor
[5] = biological target: T3, Delta-type opioid receptor (Homo sapiens, UniProt P41143); test: Displacement of [3H]DADLE from human delta opioid receptor expressed in CHO cells by scintillation counting analysis; type: cell-based
T3 sequence (P41143 whole entry): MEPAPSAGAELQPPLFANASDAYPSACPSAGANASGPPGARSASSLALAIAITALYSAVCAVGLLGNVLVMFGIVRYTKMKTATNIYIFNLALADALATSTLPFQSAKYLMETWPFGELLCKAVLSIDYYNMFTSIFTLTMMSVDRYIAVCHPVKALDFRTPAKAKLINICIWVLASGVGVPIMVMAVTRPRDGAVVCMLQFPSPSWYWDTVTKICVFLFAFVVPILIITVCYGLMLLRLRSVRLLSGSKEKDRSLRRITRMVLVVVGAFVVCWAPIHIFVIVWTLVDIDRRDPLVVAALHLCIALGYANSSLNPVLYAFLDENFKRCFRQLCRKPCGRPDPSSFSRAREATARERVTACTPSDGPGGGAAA

Homo sapiens [6] = species: Homo sapiens; test: Selectivity ratio of Ki for human mu opioid receptor to Ki for human delta opioid receptor
[7] = system: Delta-type opioid receptor; test: Antagonist activity at delta opioid receptor expressed in rat/mouse NG108-15 cells assessed as [35S]GTPgammaS binding by scintillation counting analysis; type: functional, cell-based
How it was run: as §1, with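 “NG108-15” for “Human KOR or MOR in CHO”, “pM. Nonspecific binding with 40 µM GTP-γ-S; filtration and scintillation counting.” for “pM.”, “DADLE.” for “U69,593 (KOR) or DAMGO (MOR).”, “pooled.” for “pooled. Antagonist”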

[8] = biological target: T2, Kappa-type opioid receptor; test: Displacement of [3H]U69,593 from human kappa opioid receptor expressed in CHO cells by scintillation counting analysis; type: cell-based
Mu-type opioid receptor [9] = biological target: T1, Mu-type opioid receptor; test: Displacement of [3H]DAMGO from human mu opioid receptor expressed in CHO cells by scintillation counting analysis; type: cell-based
[10] = biological target: T3, Delta-type opioid receptor; test: Binding affinity to delta opioid receptor by radioligand binding assay
How it was run: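 Membranes from CHO cells stably expressing human DOR; [³H]DADLE at ~2 nM, displaced by 10 drug concentrations. Incubated 2 h at 25 °C in 50 mM Tris-HCl pH 7.4 with protease inhibitors, ~30 µg protein; triplicates; filtration and scintillation counting. Nonspecific binding defined with 20 µM levallorphan. Three experiments pooled and fitted for IC50.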

[11] = biological target: T2, Kappa-type opioid receptor; test: Binding affinity to kappa opioid receptor by radioligand binding assay
Mu-type opioid receptor [12] = biological target: T1, Mu-type opioid receptor; test: Binding affinity to mu opioid receptor by radioligand binding assay
Mu-type opioid receptor [13] = biological target: T1, Mu-type opioid receptor; test: Agonist activity at human mu opioid receptor expressed in CHO cells assessed as [35S]GTPgammaS binding by scintillation counting analysis relative to DAMGO; type: functional, cell-based; how it was run: as §1
Mu-type opioid receptor [14] = biological target: T1, Mu-type opioid receptor; test: Agonist activity at human mu opioid receptor expressed in CHO cells assessed as [35S]GTPgammaS binding by scintillation counting analysis; type: functional, cell-based; how it was run: as §1
[15] = biological target: T2, Kappa-type opioid receptor; test: Agonist activity at human kappa opioid receptor expressed in CHO cells assessed as [35S]GTPgammaS binding by scintillation counting analysis; type: functional, cell-based; how it was run: as §1
[16] = Agonist activity at delta opioid receptor expressed in rat/mouse NG108-15 cells assessed as [35S]GTPgammaS binding by scintillation counting analysis relative to DADLE; type: functional, cell-based
How it was run: as §1, with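 “NG108-15” for “Human KOR or MOR in CHO”, “pM. Nonspecific binding with 40 µM GTP-γ-S; filtration and scintillation counting.” for “pM.”, “DADLE.” for “U69,593 (KOR) or DAMGO (MOR).”, “pooled.” for “pooled. Antagonist”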

[17] = biological target: T2, Kappa-type opioid receptor; test: Agonist activity at human kappa opioid receptor expressed in CHO cells assessed as [35S]GTPgammaS binding by scintillation counting analysis relative to U69,593; type: functional, cell-based; how it was run: as §1

SMILES | Activity (Mu-type opioid receptor [1]) | Activity [2] | Activity [3] | Ratio Ki (Homo sapiens [4]) | Ki [5] | Ratio Ki (Homo sapiens [6]) | Ke [7] | Ki [8] | Ki (Mu-type opioid receptor [9]) | Ki [10] | Ki [11] | Ki (Mu-type opioid receptor [12]) | Emax (Mu-type opioid receptor [13]) | EC50 (Mu-type opioid receptor [14]) | EC50 [15] | Emax [16] | Emax [17]
Oc1ccc2c3c1O[C@H]1c4ncc(-c5ccc(Cl)cc5)cc4C=C4[C@@H](C2)N(CC2CC2)CC[C@]431 | inactive | inactive | inactive | 2.2 | 2.71 nM | 4.8 | 0.58 nM | 5.97 nM | 13 nM | – | – | – | – | – | – | – | –
Oc1ccc2c3c1O[C@H]1c4ncc(-c5ccc(Cl)cc5)cc4C[C@@]4(O)[C@@H](C2)N(CC2CC2)CC[C@]314 | – | – | – | – | – | – | – | – | – | 2.2 nM | 20 nM | 51 nM | – | – | – | – | –
O=C(O[C@@]12Cc3cc(-c4ccc(Cl)cc4)cnc3[C@@H]3Oc4c(O)ccc5c4[C@@]31CCN(CC1CC1)[C@@H]2C5)c1ccccc1 | inactive | inactive | inactive | 1.3 | 87 nM | 2.2 | 218 nM | 117 nM | 192 nM | – | – | – | – | – | – | – | –
CN1CC[C@]23c4c5ccc(O)c4O[C@H]2c2ncc(-c4ccc(Cl)cc4)cc2C[C@@]3(O)[C@H]1C5 | – | – | – | – | – | – | – | – | – | 3.9 nM | 468 nM | 230 nM | – | – | – | – | –
CN1CC[C@]23c4c5ccc(O)c4O[C@H]2c2ncc(-c4ccc(Cl)cc4)cc2C[C@@]3(OCc2ccccc2)[C@H]1C5 | – | – | – | 28 | 1.78 nM | 2.6 | 4.54 nM | 49 nM | 4.69 nM | – | – | – | 119% | 301 nM | 215 nM | 52% | 32%
CN1CC[C@]23c4c5ccc(O)c4O[C@H]2c2ncc(-c4ccc(Cl)cc4)cc2C[C@@]3(OC(=O)CCc2ccccc2)[C@H]1C5 | – | – | – | 4.6 | 0.96 nM | 0.98 | 1.64 nM | 4.41 nM | 0.94 nM | – | – | – | 105% | 48 nM | 136 nM | 59% | 16%
O=C(Cc1ccccc1)O[C@@]12Cc3cc(-c4ccc(Cl)cc4)cnc3[C@@H]3Oc4c(O)ccc5c4[C@@]31CCN(CC1CC1)[C@@H]2C5 | inactive | – | inactive | 2.3 | 1.33 nM | 0.78 | 0.37 nM | 3.1 nM | 1.04 nM | – | – | – | – | – | 26 nM | – | 34%
CN1CC[C@]23c4c5ccc(O)c4O[C@H]2c2ncc(-c4ccc(Cl)cc4)cc2C[C@@]3(OC(=O)c2ccccc2)[C@H]1C5 | – | inactive | inactive | 6.6 | 17 nM | 4.9 | 45 nM | 112 nM | 84 nM | – | – | – | 55% | 4620 nM | – | – | –
